Drawing on ChEMBL document CHEMBL1154061, “Synthesis and in vitro antibacterial activity of 7-(4-alkoxyimino-3-amino-3-methylpiperidin-1-yl)fluoroquinolone derivatives” (Eur J Med Chem, 2009), this text covers MIC and CC50 for six compounds.

One series concerns Pseudomonas aeruginosa. The experiment in a line: Antibacterial activity against Pseudomonas aeruginosa 17 after 18 to 24 hrs by twofold serial dilution method. The class given is functional. A digest of the protocol: (§1)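 Agar media, standard twofold serial dilution (NCCLS M100-S11 basis). Plates incubated at 35 °C for 18–24 h. MIC taken as the lowest compound concentration giving complete inhibition of visible bacterial growth.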

Series [1] has as its system Staphylococcus epidermidis. Put plainly: Antibacterial activity against Staphylococcus epidermidis ATCC 12228 after 18 to 24 hrs by twofold serial dilution method. The class given is functional. The essentials:
as §1

For another series, the system named is Enterobacter cloacae. Put plainly: Antibacterial activity against Enterobacter cloacae 45301 after 18 to 24 hrs by twofold serial dilution method. The class given is functional. A digest of the protocol: as §1
The subject of the next series is Streptococcus pyogenes. The experiment in a line: Antibacterial activity against Streptococcus pyogenes 9619 after 18 to 24 hrs by twofold serial dilution method. It is filed as functional. A digest of the protocol: as §1
For the next series, the system named is Escherichia coli. Put plainly: Antibacterial activity against Escherichia coli 26 after 18 to 24 hrs by twofold serial dilution method. The class given is functional. A digest of the protocol:
as §1

In a further series the test system is Klebsiella pneumoniae. Put plainly: Antibacterial activity against Klebsiella pneumoniae 7 after 18 to 24 hrs by twofold serial dilution method. The class given is functional. The essentials:
as §1

The subject of another series is Enterococcus faecalis. The experiment in a line: Antibacterial activity against Enterococcus faecalis ATCC 29212 after 18 to 24 hrs by twofold serial dilution method. It is filed as functional. The essentials:
as §1

Another series concerns Streptococcus pneumoniae. Put plainly: Antibacterial activity against Streptococcus pneumoniae 97100 after 18 to 24 hrs by twofold serial dilution method. It is filed as functional. A digest of the protocol:
as §1

A further series concerns Shigella sonnei. Put plainly: Antibacterial activity against Shigella sonnei 51592 after 18 to 24 hrs by twofold serial dilution method. The class given is functional. The essentials:
as §1

The nature of series [2]: Cytotoxicity against african green monkey Vero cells assessed as cell viability after 72 hrs by MTT assay. Conditions: chlorocebus sabaeus. The class given is cell-based. On the technique in general: Tetrazolium assays rely on reduction of a dye to a coloured formazan, in cell work by metabolically active cells.
Series [3] concerns Staphylococcus aureus. The experiment in a line: Antibacterial activity against methicillin-resistant Staphylococcus aureus 05-3 after 18 to 24 hrs by twofold serial dilution method. It is filed as functional. A digest of the protocol: (§2)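 Agar twofold serial dilution MIC. Plates incubated at 35 °C for 18–24 h. MIC taken as the lowest compound concentration giving complete inhibition of visible bacterial growth.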

Series [4] relates to Staphylococcus aureus. The experiment in a line: Antibacterial activity against Staphylococcus aureus ATCC 29213 after 18 to 24 hrs by twofold serial dilution method. It is filed as functional. The essentials: as §1
Series [5] relates to Staphylococcus epidermidis. The experiment in a line: Antibacterial activity against methicillin-resistant Staphylococcus epidermidis 05-1 after 18 to 24 hrs by twofold serial dilution method. It is filed as functional. The essentials: as §2

≈ marks a conversion by molar mass, not a printed value. Bounds are passed on as bounds.

For orientation: MIC means the lowest concentration found to suppress growth. In general, CC50 refers to the concentration at which the toxic effect on the cells reaches its halfway point. As for `CCO/N=C1/CCN(c2nc3c(cc2F)c(=O)c(C(=O)O)cn3-c2ccc(F)cc2F)CC1(C)N` (centres undefined), the MIC with Pseudomonas aeruginosa came out at 64 µg/mL (≈ 131 µM); in [1], 1 µg/mL (≈ 2.04 µM); in the series on Enterobacter cloacae, 16 µg/mL (≈ 32.7 µM); against Streptococcus pyogenes it was 128 µg/mL (≈ 262 µM); in the series with Escherichia coli it was 8 µg/mL (≈ 16.3 µM); against Klebsiella pneumoniae, 8 µg/mL (≈ 16.3 µM). The MIC in the series with Enterococcus faecalis is 4 µg/mL (≈ 8.17 µM); with Streptococcus pneumoniae it was 16 µg/mL (≈ 32.7 µM); in the series with Shigella sonnei, 16 µg/mL (≈ 32.7 µM); against Staphylococcus aureus [3] it was 128 µg/mL (≈ 262 µM); in the series on Staphylococcus aureus [4], 1 µg/mL (≈ 2.04 µM); in series [5], above 128 µg/mL. In series [2], the CC50 at 72 h stood at 31.4 µM.

Consider `CCO/N=C1/CCN(c2c(F)cc3c(=O)c(C(=O)O)cn(CCF)c3c2F)CC1(C)N` (centres undefined), for which the MIC with Pseudomonas aeruginosa is 128 µg/mL (≈ 291 µM); in [1], 2 µg/mL (≈ 4.54 µM); against Enterobacter cloacae, 16 µg/mL (≈ 36.3 µM); against Streptococcus pyogenes it was 32 µg/mL (≈ 72.7 µM); with Escherichia coli, 8 µg/mL (≈ 18.2 µM); in the series on Klebsiella pneumoniae, 4 µg/mL (≈ 9.08 µM). Further, the minimum inhibitory concentration (MIC) was 16 µg/mL (≈ 36.3 µM) with Enterococcus faecalis; 16 µg/mL (≈ 36.3 µM) against Streptococcus pneumoniae; 16 µg/mL (≈ 36.3 µM) in the series on Shigella sonnei; above 128 µg/mL against Staphylococcus aureus [3]; 2 µg/mL (≈ 4.54 µM) in the series on Staphylococcus aureus [4]; above 128 µg/mL in series [5]. For the same compound, in series [2], the CC50 at 72 h is 243 µM.

With `C[C@H]1COc2c(N3CCN(C)CC3)c(F)cc3c(=O)c(C(=O)O)cn1c23.C[C@H]1COc2c(N3CCN(C)CC3)c(F)cc3c(=O)c(C(=O)O)cn1c23.O` [LEVOFLOXACIN], the MIC against Pseudomonas aeruginosa came out at 0.5 µg/mL; in series [1], 0.5 µg/mL; in the series on Enterobacter cloacae, 0.125 µg/mL; in the series with Streptococcus pyogenes, 4 µg/mL; in the series with Enterococcus faecalis, 1 µg/mL; in the series on Shigella sonnei, 1 µg/mL. Also, the MIC in the series on Staphylococcus aureus [3] is 32 µg/mL; with Staphylococcus aureus [4] it was 0.25 µg/mL; in series [5], 32 µg/mL. For the same compound, the CC50 at 72 h in series [2] is above 1000 µM.

As for `CO/N=C1/CCN(c2nc3c(cc2F)c(=O)c(C(=O)O)cn3-c2ccc(F)cc2F)CC1(C)N` (centres undefined), the MIC is 32 µg/mL (≈ 67.3 µM) against Pseudomonas aeruginosa; 2 µg/mL (≈ 4.21 µM) in [1]; 16 µg/mL (≈ 33.7 µM) in the series with Enterobacter cloacae; above 128 µg/mL against Streptococcus pyogenes; 8 µg/mL (≈ 16.8 µM) in the series with Escherichia coli; 8 µg/mL (≈ 16.8 µM) against Klebsiella pneumoniae. Moreover, the MIC in the series on Enterococcus faecalis is 8 µg/mL (≈ 16.8 µM); against Streptococcus pneumoniae, 8 µg/mL (≈ 16.8 µM); with Shigella sonnei it was 8 µg/mL (≈ 16.8 µM); with Staphylococcus aureus [3], above 128 µg/mL; in the series with Staphylococcus aureus [4], 1 µg/mL (≈ 2.1 µM); in series [5], above 128 µg/mL. Also, the 50% cytotoxic concentration (CC50) at 72 h in series [2] was 259 µM.

As for `CO/N=C1\CN(c2nc3c(cc2F)c(=O)c(C(=O)O)cn3C2CC2)CC1CN` (centres undefined) [GEMIFLOXACIN], the MIC against Pseudomonas aeruginosa is 0.125 µg/mL (≈ 0.321 µM); in series [1], below 0.03 µg/mL; with Enterobacter cloacae it was 0.06 µg/mL (≈ 0.154 µM); in the series with Streptococcus pyogenes, 2 µg/mL (≈ 5.14 µM); in the series with Escherichia coli it was 0.06 µg/mL (≈ 0.154 µM); against Klebsiella pneumoniae, 0.5 µg/mL (≈ 1.28 µM). The MIC with Enterococcus faecalis is 0.06 µg/mL (≈ 0.154 µM); in the series with Streptococcus pneumoniae, 2 µg/mL (≈ 5.14 µM); with Shigella sonnei, 0.06 µg/mL (≈ 0.154 µM); with Staphylococcus aureus [3], 4 µg/mL (≈ 10.3 µM); against Staphylococcus aureus [4], below 0.03 µg/mL; in series [5], 2 µg/mL (≈ 5.14 µM).

On to `CO/N=C1/CCN(c2c(F)cc3c(=O)c(C(=O)O)cn(CCF)c3c2F)CC1(C)N` (centres undefined), for which the MIC stood at 32 µg/mL (≈ 75 µM) with Pseudomonas aeruginosa; 1 µg/mL (≈ 2.35 µM) in [1]; 8 µg/mL (≈ 18.8 µM) with Enterobacter cloacae; 16 µg/mL (≈ 37.5 µM) in the series on Streptococcus pyogenes; 4 µg/mL (≈ 9.38 µM) in the series on Escherichia coli; 4 µg/mL (≈ 9.38 µM) against Klebsiella pneumoniae. The MIC was 8 µg/mL (≈ 18.8 µM) against Enterococcus faecalis; 16 µg/mL (≈ 37.5 µM) with Streptococcus pneumoniae; 8 µg/mL (≈ 18.8 µM) against Shigella sonnei; above 128 µg/mL against Staphylococcus aureus [3]; 1 µg/mL (≈ 2.35 µM) in the series with Staphylococcus aureus [4]; above 128 µg/mL in series [5]. The CC50 at 72 h in series [2] amounted to 626 µM.
